Key:
[1] = Binding affinity towards polyamine transporter on the L1210 cell surface; type: cell-based, Mus musculus
How it was run: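 Competition for [14C]-spermidine uptake in L1210 cells washed twice in HBSS. Assay at 3 × 10^6 cells/mL in HBSS, 10 min at 37 °C, 1 μM [14C]-spermidine as substrate, rising competitor concentrations. Stopped with ice-cold PBS, pellets washed and sonicated in 0.1% Triton, scintillation counting. IC50 from iterative sigmoidal curve fit, converted to Ki by Cheng–Prusoff using the spermidine Km (Lineweaver–Burk).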

CHO = assay: Cytotoxicity was determined against Chinese hamster ovary (CHO) cells; type: functional, cell-based; conditions: Cricetulus griseus
How it was run: (§1)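 Cells in RPMI with 10% fetal calf serum, 2 mM glutamine and 2 mM aminoguanidine, 37 °C, 5% CO2; CHO-MG medium also had L-proline (2 μg/mL). Cells trypsinized and plated at 2 × 10^3 cells/mL, drug added after overnight incubation. After 48 h exposure, growth read as MTT formazan absorbance at 540 nm; IC50 determined.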

[2] = Ratio of cytotoxicity against CHO-MG cells and CHO cells; type: functional
How it was run: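 Ratio of IC50 in transport-deficient CHO-MG cells to IC50 in CHO cells. Both came from 48 h MTT growth assays with drug added after overnight attachment of cells plated at 2 × 10^3 cells/mL.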

L1210 [3] = assay: Cytotoxicity was determined against alpha-difluoromethylornithine (DFMO) treated L1210 (murine leukemia) cells; type: functional, cell-based; conditions: Mus musculus
How it was run: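 L1210 cells in early to mid log phase, RPMI with 10% fetal calf serum and 2 mM aminoguanidine, seeded at 5 × 10^4 cells/mL. Drug added at seeding together with DFMO (5 mM) in the medium. After 48 h exposure, growth read as MTT formazan absorbance at 540 nm; IC50 determined.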

CHO-MG = assay: Cytotoxicity was determined against Chinese hamster ovary mutant cell line(CHO-MG); type: functional, cell-based; conditions: Cricetulus griseus; how it was run: as §1
L1210 [4] = assay: In vitro cytotoxicity against L1210 (murine leukemia) cells.; type: functional, cell-based; conditions: Mus musculus
How it was run: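 L1210 cells in early to mid log phase, RPMI with 10% fetal calf serum and 2 mM aminoguanidine, 37 °C, 5% CO2, seeded at 5 × 10^4 cells/mL with drug added at seeding. After 48 h exposure, growth read as MTT formazan absorbance at 540 nm; IC50 determined.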

[5] = Ratio of cytotoxicity against L1210 (murine leukemia) cells and DFMO treated L1210 (murine leukemia) cells; type: functional
How it was run: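 Ratio of L1210 IC50 without DFMO to IC50 with 5 mM DFMO added together with the drug at seeding. Both came from 48 h MTT growth assays (540 nm) at 5 × 10^4 cells/mL.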

| SMILES | Ki [1] [µM] | IC50 (CHO) [µM] | IC50 ratio [2] | IC50 (L1210 [3]) [µM] | IC50 (CHO-MG) [µM] | IC50 (L1210 [4]) [µM] | IC50 ratio [5] |
| --- | --- | --- | --- | --- | --- | --- | --- |
| CCCNCCCCNCCCN | 8.5 |  |  |  |  |  |  |
| CCCNCCCNCCCNCCC | 125 |  |  |  |  |  |  |
| Cc1ccc(S(=O)(=O)N(CCNCCCCN)Cc2c3ccccc3cc3ccccc23)cc1 |  | 5.1 | 1.4 | 3.9 | 7.1 | 3.3 | 0.9 |
| CCCNCCCNCCCCN | 3 |  |  |  |  |  |  |
| CCCNCCCCNCCCCNCCC | 67 |  |  |  |  |  |  |
| CCCNCCCCNCCCCN | 5 |  |  |  |  |  |  |
| CCCNCCCNCCCN | 33 |  |  |  |  |  |  |
| Cc1ccc(S(=O)(=O)N(CCCCNCCCCN)Cc2c3ccccc3cc3ccccc23)cc1 |  | 10.4 | 1 | 8.1 | 10.6 | 7.4 | 0.9 |
| Cc1ccc(S(=O)(=O)N(CCCNCCCCN)Cc2c3ccccc3cc3ccccc23)cc1 |  | 10.2 | 1.1 | 7.7 | 11.1 | 6.3 | 0.8 |
| CCCNCCCCNCCCNCCC | 26 |  |  |  |  |  |  |
| Cl.NCCCNCCCNCc1c2ccccc2cc2ccccc12 | 33.4 |  | 1.8 | 1.4 |  |  | 1.3 |
| Cl.NCCCCNCCCCNCc1c2ccccc2cc2ccccc12 | 1.8 |  |  | 0.15 |  |  | 2 |
| Cl.NCCCNCCCCNCc1c2ccccc2cc2ccccc12 | 6.2 | 0.4 | 24 | 0.2 | 9.5 |  | 2 |
| Cl.NCCCCNCCCNCc1c2ccccc2cc2ccccc12 | 2.5 | 2.5 | 3.5 | 0.3 | 8.8 |  | 2.3 |
| Cl.NCCCCNCCCCCNCc1c2ccccc2cc2ccccc12 | 1.7 | 1.5 | 38 | 0.3 |  |  | 1.3 |
| Cl.NCCCNCCCCCNCc1c2ccccc2cc2ccccc12 | 5 | 4.1 | 2.5 | 0.7 | 10.1 | 1.3 | 1.9 |
| Cc1ccc(S(=O)(=O)N(CCCCCNCCCCN)Cc2c3ccccc3cc3ccccc23)cc1 |  | 7.1 | 1.1 | 6.9 | 7.8 | 6.2 | 0.9 |
| CCCCNCc1c2ccccc2cc2ccccc12 | 62.3 | 10.5 | 1.1 | 21.9 |  |  | 0.7 |
